From PubChem BioAssay
PglD inh: C. jejuni PglD acetyltransferase inhibitors, primary screen, biochemical, DTNB colorimetric, single point | inhibition, % at 12.5 µM | UDP-N-acetylbacillosamine N-acetyltransferase PglD (Campylobacter jejuni) | 360,000 compounds, 0.098% hits | purified PglD enzyme, DTNB colorimetric CoA detection; in the data active means inhibition above about 16%, passing the limit was not always enough; inconclusive means no clear call, values can overlap the other calls
Ecoli rRNA inh: reduced GFP signal of wild-type E. coli, primary screen, bacterial rRNA inhibitor project, GFP/RFP fluorescence, OD600, single point; E. coli WT GFP vs humanized-ribosome RFP mutants, 24 h; stronger effect = lower value; DMSO median 0, no signal -100; AID 720706, 2013; GFP signal change (wild-type ribosome), % (concentration not given with the values); 350,000 compounds, 1.6% hits;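 active means significant combined selectivity score with lowered wild-type GFP, culture density cut under 30%, mutant RFP and density less affected; inactive means any of these conditions unmet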
HIV Env fusion: inhibitors of HIV-1 Env-driven cell-cell fusion, primary screen, HeLa-JRFL effector, CEM21 target cells, luciferase. inhibition, % at 12.3 µM. 360,000 compounds, 1.1% hits. AID 651610, 2012;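 active means mean replicate inhibition score of at least 50 and every replicate individually at or above 50; inconclusive means only one of the two criteria met; inactive means mean below 50 and not all replicates reaching 50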;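 further: 0% = plate neutral controls and 100% = maraviroc near 300 nM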
PGC1a acetyl inh: inhibitors of PGC1a acetylation signal, primary screen, cell-based, U2OS, AlphaScreen, inhibitor mode | AlphaScreen anti-acetyl-lysine; with virally co-expressed GCN5 acetyltransferase | inhibition, % at 15.6 µM | 350,000 compounds, 0.17% hits;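 active means every replicate shows inhibition of at least 40%; inconclusive means mean inhibition at least 40% but some replicate below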;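 further: 0% = neutral control wells and 100% = positive control wells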
FN deposition inh: inhibitors of fibronectin matrix deposition, primary screen, AH1F cells, Alexa488-fibronectin fluorescence, plate reader | AH1F fibroblasts, overnight | inhibition, % at 12.6 µM | 350,000 compounds, 0.086% hits;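 active means mean inhibition across replicates of 30% or more, regardless of how many single replicates reach that level; inconclusive means mean under 30% yet at least half of replicates reach 30%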;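 further: positive control wells lacked labelled fibronectin entirely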
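Material: AH1F fibroblast monolayer depositing Alexa488-labelled fibronectin into matrix | Input: 10000 AH1F cells/well | Medium: DMEM plus 2% serum, read in PBS | Reagent: Alexa488-fibronectin, 24 nM final in well | Compound dosing: One dose per compound, pinned | Schedule: 1 h adhesion, overnight exposure | Measured by: Fluorescence at 485 nm excitation, 525 nm emission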
DENV2 CPE rescue: inhibitors of DENV2 cytopathic effect, primary screen, cell-based, plate reader, single concentration | DENV2-infected cells, cytopathic effect rescue | CPE inhibition, % at 9.99 µM | 350,000 compounds, 1.7% hits | AID 651640, 2012; in the data active means CPE inhibition above about 20%, passing the limit was not always enough; inconclusive means no clear call, values can overlap the other calls; tested in BHK-21 cells;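 further: 0% = median of neutral control wells and 100% = median of positive control wells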
An asterisk follows results filed as active; ? = inconclusive; . = no result given; [ ] = another dose, or the depositor's remark. In the library only some 3.5% were active in any assay of this set; here they are far more common.

SMILES	PglD inh	Ecoli rRNA inh	HIV Env fusion	PGC1a acetyl inh	FN deposition inh	DENV2 CPE rescue
C[C@@H]1CCCCO[C@@H](CN(C)Cc2ccccc2)[C@@H](C)CN([C@H](C)CO)C(=O)c2cc(NC(=O)c3ccccc3)ccc2O1	-4	3	-7[16.7 µM]	15	3	100*
Cn1ncc2c(O/N=C(\N)c3ccc(C(F)(F)F)cc3)ncnc21	6	-17*	-16	?	-10	-4
C[C@@H]1CN([C@H](C)CO)S(=O)(=O)c2ccc(-c3cncnc3)cc2O[C@H]1CN(C)CC1CC1	-3	2	3[16.7 µM]	-4	.	-13
COc1ccc(S(=O)(=O)Nc2ccc3c(c2)C(=O)N([C@@H](C)CO)C[C@H](C)[C@@H](CN(C)C(=O)c2ccncc2)OCCCC[C@@H](C)O3)cc1	1	0	-21[16.7 µM]	-1	.	3
O=C(C1CC1)N1CC(=O)N2[C@H](CO)[C@H](c3ccc(-c4cccnc4)cc3)[C@@H]2C1	.	5	.	-3	2	-2
O=[N+]([O-])c1ccc(-c2nc(Nc3ccc(O)cc3)c3ccccc3n2)cc1	0	3	22	.	6	1
CCn1c(SCC(N)=O)nc2sc3c(c2c1=O)CCCC3	.	.	.	6	.	.
O=C(Nc1ccc(Cl)cc1)N1C[C@@H]2[C@H](c3ccccc31)[C@@H](CO)N2C(=O)c1ccccn1	0	-25*	.	-3	.	.
CCC(=O)N1[C@H](C(=O)NC2CCC2)[C@@H](CO)[C@@H]2Cn3c(ccc(C4=CCCCC4)c3=O)[C@@H]21	6	-1	.	.	.	-6
C[C@H]1CN([C@@H](C)CO)C(=O)c2cc(C#CCN(C)C)cnc2O[C@H]1CN(C)Cc1ccc(F)cc1	-1	4	-14[16.7 µM]	-7	9	32*
C[C@H](CO)N1C[C@H](C)[C@H](CN(C)CC2CCCCC2)OCCCC[C@H](C)Oc2ccc(NC(=O)CCC(F)(F)F)cc2C1=O	-1	0	-18[16.7 µM]	-12	.	-7
CCc1sc(N2[C@H](C#N)[C@@H](c3ccccc3-c3ccc(F)cc3)[C@@H]2CO)nc1C	.	-3	.	-4	11	12
Brc1ccc(CSc2nnc(-c3ccco3)o2)cc1	.	-22*	-9	.	.	1
Cc1noc(C)c1S(=O)(=O)N(C)C[C@H]1OCCCC[C@@H](C)Oc2ccc(NS(=O)(=O)c3ccc(Cl)cc3)cc2C(=O)N([C@@H](C)CO)C[C@H]1C	0	-5	10[16.7 µM]	-30	.	-14
COc1ccc2c3c([nH]c2c1)[C@H](CO)N(C)CC31CN(C(=O)NC(C)C)C1	.	6	.	10	.	-7
N#C[C@@H]1[C@H](c2ccccc2C2=CCCCC2)[C@H](CO)N1C(=O)Cc1ccncc1	.	-9	.	45*	-1	9
CO[C@H]1CN(C)C(=O)c2cc(NC(C)=O)ccc2OC[C@@H](C)NC[C@@H]1C	19*	1	11[16.7 µM]	35	.	-11
O=C(N/N=C/c1cccs1)c1cc(-c2ccc(Cl)s2)[nH]n1	-6	-22*	-13	13	21	-4
CO[C@H]1CN(C)C(=O)c2cc(NC(=O)c3ccc(Oc4ccccc4)cc3)ccc2OC[C@H](C)NC[C@H]1C	2	-42	-3[16.7 µM]	-30	18	-4
Brc1ccc(CN2CCN(c3ccccc3)CC2)o1	4	2	-2	9	2	8
Oc1[nH]c2ccccc2c1N=NC(=S)N1CCOCC1	-11	.	.	11	.	.
CCCc1cc(C(=O)OC)c(NC(=O)CCC(=O)O)s1	.	2	11	6	33*	5
COCC(=O)N1CC2(C1)CN(C(=O)NC1CCCC1)[C@H](CO)c1c2c2ccc(OC)cc2n1C	.	1	.	-17	-12	68*
C[C@@H]1CCCCO[C@H](CN(C)S(=O)(=O)c2ccc(F)cc2)[C@@H](C)CN([C@@H](C)CO)C(=O)c2cc(NS(C)(=O)=O)ccc2O1	-2	-3	-5[16.7 µM]	7	.	29*
Clc1nc(NCCc2ccccc2)c2cn[nH]c2n1	4	-30*	20	-10	.	-1
SMILES	PglD inh	Ecoli rRNA inh	HIV Env fusion	PGC1a acetyl inh	FN deposition inh	DENV2 CPE rescue
CCOc1ccc(NC(=O)c2ccc(CNc3c(NC4CCCCC4)c(=O)c3=O)cc2)cc1	-1	0	9	-7	33*	2
CCCn1nnnc1NCc1ccc(Cl)cc1Cl	-2	-29*	7	-3	1	2
O=C(CS(=O)(=O)c1cn(CC(=O)N2CCCC2)c2ccccc12)Nc1ccccc1	-6	1	.	2	5	0
COC(=O)[C@@]12C[C@@H](CC(=O)NCc3ccc(OC)c(OC)c3)C(=O)N(Cc3ccco3)C1=CCC(C)(C)C2	.	.	7	.	7	22*
CCC(=O)OCC(=O)Nc1ncc(C(F)(F)F)cc1Cl	-2	0	-2	5	19	2
COc1ccc(S(=O)(=O)N(C)C[C@H]2Oc3ccc(NS(=O)(=O)c4cccs4)cc3CC(=O)N([C@H](C)CO)C[C@@H]2C)cc1	-1	-4	-5[16.7 µM]	3	.	15
O=C(Nc1cc(F)ccc1F)N[C@@H]1CC[C@H](CCn2cc(C3CC3)nn2)O[C@H]1CO	4	-1	17[16.7 µM]	9	-5	3
COc1ccc(NC(=O)CN(C)CCOc2ccc(Cl)cc2)cc1OC	5	-9	-2	-8	6	47*
O=[N+]([O-])c1ccc(N/N=C/C=C/c2ccco2)cc1	0	-40*	-58	-11	-10	-10
O=C(NN1C(=O)/C(=C/c2ccc(O)c(O)c2)SC1=S)c1ccccc1	-12	-31*	-5	.	21	10
Cc1nc2ccc(Br)cc2c(=O)n1Cc1cccs1	.	-32*	0	.	-1	0
COc1ccc(CN(C)C[C@@H]2OCCCC[C@H](C)Oc3ccc(NC(=O)c4ccncc4)cc3C(=O)N([C@H](C)CO)C[C@H]2C)cc1	0	3	28[16.7 µM]	-5	5	-4
CN(C)CC(=O)N[C@H]1CC[C@@H](CC(=O)O)O[C@H]1CO	.	2	.	.	3	-6
C[C@H]1CN([C@@H](C)CO)C(=O)c2ccccc2-c2ccccc2CO[C@H]1CN(C)S(=O)(=O)c1ccc(Cl)cc1	-2	-4	55*[16.7 µM]	-39	-14	?
Cc1cc(C)n2ncc(C(=O)NCc3ccc(Cl)cc3)c2n1	0	.	4	1	46*	.
